Results taken from the M2OR odorant receptor database.
Changes are numbered by the printed parent chain.

Key:
Conditions in all cases: stereoisomer not certain
OR2A1 T73A R74C S168C = tested on: T1, OR2A1 T73A R74C S168C
T1 sequence (whole entry): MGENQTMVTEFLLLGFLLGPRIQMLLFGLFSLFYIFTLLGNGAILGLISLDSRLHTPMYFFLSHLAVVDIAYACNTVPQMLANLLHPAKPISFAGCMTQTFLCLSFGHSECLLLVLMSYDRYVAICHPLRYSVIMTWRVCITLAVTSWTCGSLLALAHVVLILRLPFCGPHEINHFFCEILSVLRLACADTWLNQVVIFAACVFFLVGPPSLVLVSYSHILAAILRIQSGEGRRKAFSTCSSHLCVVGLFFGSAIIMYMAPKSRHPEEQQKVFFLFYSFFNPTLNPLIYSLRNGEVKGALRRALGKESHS
Procedure, shortened: (§1)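 Whether a receptor–molecule pair is responsive (active) rests on the original authors' judgment that its measured signal was statistically different from baseline. Pairs without that judgment are non-responsive (inactive). Sources used varied assay methods, commonly transient luciferase assays in mammalian cell lines.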

OR2A12 (Homo sapiens) = target: T2, OR2A12 (Homo sapiens) (UniProt Q8NGT7)
T2 sequence (whole entry): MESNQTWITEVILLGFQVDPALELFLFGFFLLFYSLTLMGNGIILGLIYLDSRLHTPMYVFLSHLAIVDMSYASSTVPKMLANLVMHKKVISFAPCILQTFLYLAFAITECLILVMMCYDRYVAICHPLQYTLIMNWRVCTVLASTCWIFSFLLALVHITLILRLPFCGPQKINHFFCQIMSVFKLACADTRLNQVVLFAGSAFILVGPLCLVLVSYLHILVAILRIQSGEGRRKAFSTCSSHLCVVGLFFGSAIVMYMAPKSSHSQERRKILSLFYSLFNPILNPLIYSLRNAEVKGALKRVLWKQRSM
Procedure, shortened: as §1

OR2A14 (Homo sapiens) = target: T3, OR2A14 (Homo sapiens) (UniProt Q96R47)
T3 sequence (whole entry): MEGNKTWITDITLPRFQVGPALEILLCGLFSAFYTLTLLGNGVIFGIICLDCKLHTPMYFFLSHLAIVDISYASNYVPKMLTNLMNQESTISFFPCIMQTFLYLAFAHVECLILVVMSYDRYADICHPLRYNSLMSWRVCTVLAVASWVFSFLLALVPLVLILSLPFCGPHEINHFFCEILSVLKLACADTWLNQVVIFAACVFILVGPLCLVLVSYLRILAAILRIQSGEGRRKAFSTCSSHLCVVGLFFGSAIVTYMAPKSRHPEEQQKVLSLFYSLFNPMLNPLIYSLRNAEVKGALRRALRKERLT
Procedure, shortened: as §1

OR2A2 (Homo sapiens) = target: T4, OR2A2 (Homo sapiens) (UniProt Q6IF42)
T4 sequence (whole entry): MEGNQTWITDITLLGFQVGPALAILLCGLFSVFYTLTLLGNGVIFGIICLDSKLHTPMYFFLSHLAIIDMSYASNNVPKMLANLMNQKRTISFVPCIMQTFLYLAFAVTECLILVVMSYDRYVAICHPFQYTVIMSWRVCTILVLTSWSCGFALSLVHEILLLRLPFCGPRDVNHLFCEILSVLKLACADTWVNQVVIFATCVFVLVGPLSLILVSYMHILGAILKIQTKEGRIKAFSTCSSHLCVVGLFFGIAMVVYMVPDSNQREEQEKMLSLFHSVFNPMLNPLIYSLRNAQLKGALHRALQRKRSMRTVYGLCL
Procedure, shortened: as §1

OR2A25 (Homo sapiens) = target: T5, OR2A25 (Homo sapiens) (UniProt A4D2G3)
T5 sequence (whole entry): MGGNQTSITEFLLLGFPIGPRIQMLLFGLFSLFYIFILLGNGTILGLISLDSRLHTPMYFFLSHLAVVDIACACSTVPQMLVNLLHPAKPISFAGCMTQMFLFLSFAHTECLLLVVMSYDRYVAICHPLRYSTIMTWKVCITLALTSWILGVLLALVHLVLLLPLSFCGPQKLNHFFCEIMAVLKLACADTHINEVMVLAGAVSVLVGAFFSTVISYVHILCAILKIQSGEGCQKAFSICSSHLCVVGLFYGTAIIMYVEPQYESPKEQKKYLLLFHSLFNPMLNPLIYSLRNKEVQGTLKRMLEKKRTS
Procedure, shortened: as §1

OR2A2 = tested on: T6, OR2A2
T6 sequence (whole entry): T4 sequence (whole entry) with F280L
Procedure, shortened: as §1

OR2A4 (Homo sapiens) = target: T7, OR2A4 (Homo sapiens) (UniProt O95047)
T7 sequence (whole entry): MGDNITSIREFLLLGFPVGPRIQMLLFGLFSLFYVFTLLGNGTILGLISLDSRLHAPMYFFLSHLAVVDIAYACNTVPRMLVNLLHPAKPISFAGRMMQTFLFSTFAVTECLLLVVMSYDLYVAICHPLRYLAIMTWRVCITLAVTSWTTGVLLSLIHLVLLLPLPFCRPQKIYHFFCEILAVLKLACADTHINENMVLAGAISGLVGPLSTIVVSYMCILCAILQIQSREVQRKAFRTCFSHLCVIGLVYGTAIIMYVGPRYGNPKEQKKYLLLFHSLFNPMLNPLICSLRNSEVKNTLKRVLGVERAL
Procedure, shortened: as §1

OR2A5 (Homo sapiens) = target: T8, OR2A5 (Homo sapiens) (UniProt Q96R48)
T8 sequence (whole entry): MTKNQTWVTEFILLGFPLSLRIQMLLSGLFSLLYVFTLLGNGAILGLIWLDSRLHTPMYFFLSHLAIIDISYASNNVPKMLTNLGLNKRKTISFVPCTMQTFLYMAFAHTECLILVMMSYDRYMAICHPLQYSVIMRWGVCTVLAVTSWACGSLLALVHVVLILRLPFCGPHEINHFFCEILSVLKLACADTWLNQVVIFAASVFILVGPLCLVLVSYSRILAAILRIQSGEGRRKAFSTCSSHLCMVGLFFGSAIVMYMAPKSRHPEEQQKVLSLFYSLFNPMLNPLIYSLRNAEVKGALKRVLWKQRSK
Procedure, shortened: as §1

OR2A5 I126V A202S A255T = tested on: T9, OR2A5 I126V A202S A255T
T9 sequence (whole entry): T8 sequence (whole entry) with I126V, A202S, A255T
Procedure, shortened: as §1

OR2A7 (Homo sapiens) = target: T10, OR2A7 (Homo sapiens) (UniProt Q96R45)
T10 sequence (whole entry): T7 sequence (whole entry) with R9T, R238C, V250F
Procedure, shortened: as §1

OR2A7 = tested on: T11, OR2A7
T11 sequence (whole entry): T7 sequence (whole entry) with R238C, V250F
Procedure, shortened: as §1

OR2AE1 (Homo sapiens) = target: T12, OR2AE1 (Homo sapiens) (UniProt Q8NHA4)
T12 sequence (whole entry): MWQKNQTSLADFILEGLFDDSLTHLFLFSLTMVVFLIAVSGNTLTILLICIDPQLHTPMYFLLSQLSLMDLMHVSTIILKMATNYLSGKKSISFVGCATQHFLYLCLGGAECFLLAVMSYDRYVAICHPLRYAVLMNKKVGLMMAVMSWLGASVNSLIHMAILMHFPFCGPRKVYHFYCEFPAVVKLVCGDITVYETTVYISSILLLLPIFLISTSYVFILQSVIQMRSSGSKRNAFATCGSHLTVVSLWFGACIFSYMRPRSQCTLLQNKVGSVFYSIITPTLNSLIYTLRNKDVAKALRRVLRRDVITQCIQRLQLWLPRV
Procedure, shortened: as §1

OR2AG1 (Homo sapiens) = target: T13, OR2AG1 (Homo sapiens) (UniProt Q9H205)
T13 sequence (whole entry): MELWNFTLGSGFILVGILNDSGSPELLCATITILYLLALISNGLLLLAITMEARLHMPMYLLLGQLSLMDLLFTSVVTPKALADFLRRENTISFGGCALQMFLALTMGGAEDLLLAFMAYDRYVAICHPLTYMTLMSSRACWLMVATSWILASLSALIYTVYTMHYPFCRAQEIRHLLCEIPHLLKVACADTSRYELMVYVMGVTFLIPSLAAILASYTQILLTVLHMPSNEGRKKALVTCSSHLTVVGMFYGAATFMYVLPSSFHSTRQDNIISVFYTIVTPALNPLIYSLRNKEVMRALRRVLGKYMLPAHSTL
Procedure, shortened: as §1

OR2AG2 (Homo sapiens) = target: T14, OR2AG2 (Homo sapiens) (UniProt A6NM03)
T14 sequence (whole entry): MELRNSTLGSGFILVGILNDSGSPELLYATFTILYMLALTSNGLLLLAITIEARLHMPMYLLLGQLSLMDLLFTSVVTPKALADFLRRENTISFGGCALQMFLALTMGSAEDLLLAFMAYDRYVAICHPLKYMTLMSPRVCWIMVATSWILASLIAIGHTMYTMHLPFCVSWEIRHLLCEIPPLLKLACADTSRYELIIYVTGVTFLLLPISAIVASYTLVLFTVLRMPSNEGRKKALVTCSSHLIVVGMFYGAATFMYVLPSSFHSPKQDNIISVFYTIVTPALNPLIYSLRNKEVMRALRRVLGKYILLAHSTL
Procedure, shortened: as §1

OR2AK2 (Homo sapiens) = target: T15, OR2AK2 (Homo sapiens) (UniProt Q8NG84)
T15 sequence (whole entry): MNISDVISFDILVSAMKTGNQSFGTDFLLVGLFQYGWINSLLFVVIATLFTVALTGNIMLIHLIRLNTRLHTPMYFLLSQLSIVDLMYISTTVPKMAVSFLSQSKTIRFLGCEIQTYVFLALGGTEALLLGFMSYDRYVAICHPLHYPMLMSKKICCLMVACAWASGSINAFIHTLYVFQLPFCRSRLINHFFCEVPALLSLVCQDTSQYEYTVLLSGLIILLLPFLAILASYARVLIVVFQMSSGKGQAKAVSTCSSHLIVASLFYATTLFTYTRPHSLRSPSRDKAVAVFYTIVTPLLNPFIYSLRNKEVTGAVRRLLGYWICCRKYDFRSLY
Procedure, shortened: as §1

OR2AP1 (Homo sapiens) = target: T16, OR2AP1 (Homo sapiens) (UniProt Q8NGE2)
T16 sequence (whole entry): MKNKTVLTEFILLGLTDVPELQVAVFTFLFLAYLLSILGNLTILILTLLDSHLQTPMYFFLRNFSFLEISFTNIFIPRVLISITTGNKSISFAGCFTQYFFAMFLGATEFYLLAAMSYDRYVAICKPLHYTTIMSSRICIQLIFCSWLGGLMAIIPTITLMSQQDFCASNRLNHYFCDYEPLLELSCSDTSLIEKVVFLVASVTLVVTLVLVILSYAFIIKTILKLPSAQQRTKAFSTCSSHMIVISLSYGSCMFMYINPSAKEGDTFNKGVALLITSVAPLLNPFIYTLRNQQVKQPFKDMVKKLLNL
Procedure, shortened: as §1

OR2AT4 (Homo sapiens) = target: T17, OR2AT4 (Homo sapiens) (UniProt A6NND4)
T17 sequence (whole entry): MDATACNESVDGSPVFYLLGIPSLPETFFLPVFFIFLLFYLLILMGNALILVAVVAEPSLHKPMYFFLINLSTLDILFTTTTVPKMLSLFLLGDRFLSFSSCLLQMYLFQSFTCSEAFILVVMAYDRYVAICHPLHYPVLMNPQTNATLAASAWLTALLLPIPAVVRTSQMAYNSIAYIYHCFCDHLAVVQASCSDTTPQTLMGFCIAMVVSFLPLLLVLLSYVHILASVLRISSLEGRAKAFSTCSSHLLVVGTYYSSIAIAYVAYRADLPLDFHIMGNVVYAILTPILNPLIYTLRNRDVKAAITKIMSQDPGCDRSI
Procedure, shortened: as §1

OR2B11 (Homo sapiens) = target: T18, OR2B11 (Homo sapiens) (UniProt Q5JQS5)
T18 sequence (whole entry): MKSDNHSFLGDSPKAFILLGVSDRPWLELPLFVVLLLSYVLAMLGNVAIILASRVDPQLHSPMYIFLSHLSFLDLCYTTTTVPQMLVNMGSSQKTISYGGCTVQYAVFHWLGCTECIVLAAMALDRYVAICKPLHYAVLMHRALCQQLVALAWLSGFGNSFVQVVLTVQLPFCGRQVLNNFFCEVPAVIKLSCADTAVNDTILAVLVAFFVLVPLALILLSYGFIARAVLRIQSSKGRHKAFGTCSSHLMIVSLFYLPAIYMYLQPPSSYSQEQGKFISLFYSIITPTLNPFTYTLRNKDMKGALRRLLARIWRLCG
Procedure, shortened: as §1

OR2B2 (Homo sapiens) = target: T19, OR2B2 (Homo sapiens) (UniProt Q9GZK3)
T19 sequence (whole entry): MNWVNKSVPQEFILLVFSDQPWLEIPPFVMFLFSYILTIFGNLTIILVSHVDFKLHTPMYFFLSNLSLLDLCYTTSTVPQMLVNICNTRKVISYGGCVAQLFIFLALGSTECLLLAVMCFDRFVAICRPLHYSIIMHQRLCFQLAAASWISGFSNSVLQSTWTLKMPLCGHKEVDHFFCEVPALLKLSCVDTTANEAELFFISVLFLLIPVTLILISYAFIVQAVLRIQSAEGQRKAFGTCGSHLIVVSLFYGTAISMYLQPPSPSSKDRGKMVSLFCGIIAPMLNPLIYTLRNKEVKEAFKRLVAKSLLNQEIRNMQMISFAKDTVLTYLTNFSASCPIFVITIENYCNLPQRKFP
Procedure, shortened: as §1

Measured: odorant receptor agonist call

CCC1OC(C)=C(O)C1=O (centres undefined)
inactive: all assays above
